The values below come from ChEMBL document CHEMBL3244172, “Easily hydrolyzable, water-soluble derivatives of (+/-)-alpha-5-[1-(indol-3-yl)ethyl]-2-methylamino-delta2-thiazoline-4-one, a novel antiviral compound” (J Med Chem, 1979).

The structures appear in SMILES notation. Active and inactive are the calls of the source. No cut-off for these calls is given here. Bounds are passed on as bounds.

Data set [1] concerns Coxsackievirus B1. The data set is described as follows: Antiviral activity against Coxsackievirus B1 infected in human HeLa cells at 1 mg/ml by agar diffusion method. It is filed as functional. To be noted: Enterovirus B; read-out: DIZ. Summed up:
(§1)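 Agar diffusion: compounds were diluted to 1 mg/mL in Eagle's MEM from stocks of 10 mg/mL in water or 100 mg/mL in DMSO. 0.02 mL went into 6 mm wells cut in the agar overlay above infected monolayers (influenza in MDCK, Coxsackie B1 in HeLa). Read-out was the diameter (mm) of the plaque-free inhibition zone around each well.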
For orientation: In agar diffusion tests the substance spreads into inoculated agar from a disc or well.

The subject of data set [2] is Coxsackievirus B1. Briefly: Antiviral activity against Coxsackievirus B1 infected in human HeLa cells assessed as plaque reduction after 42 hrs by agar diffusion method. It is filed as functional. Summed up: (§2)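 Plaque reduction: varying compound concentrations were put in the agar overlay above infected monolayers. Coxsackie B1/HeLa was incubated 42 h at 37 °C; influenza/MDCK 3 days at 33 °C. PDD50 is the lowest concentration giving ≥50% fewer plaques than untreated controls.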

Data set [3] in a line: Cytotoxicity against human HeLa cells infected with Coxsackievirus B1 after 42 hrs by carbol fuchsin staining-based assay. The data set is classed as cell-based. The gist of the method: (§3)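 HeLa monolayers infected with Coxsackie B1 under an agar overlay holding varying compound concentrations, incubated 37 °C, 42 h. Monolayers stained with carbol fuchsin or neutral red. MCC is the lowest concentration causing morphological abnormalities.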

Data set [4] in a line: Cytotoxicity against MDCK cells infected with Influenza A virus Port Chalmers/1/73 (H3N2) after 3 days by carbol fuchsin staining-based assay. The data set is classed as cell-based, Canis lupus familiaris. To be noted: dog. The gist of the method:
(§4)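 MDCK monolayers infected with influenza had compound in the agar overlay and were incubated 3 days at 33 °C. Monolayers were stained with carbol fuchsin or neutral red. MCC is the lowest concentration causing morphological cell abnormalities.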

Data set [5] deals with Influenza A virus. The data set is described as follows: Antiviral activity against Influenza A virus Port Chalmers/1/73 (H3N2) infected in MDCK cells assessed as plaque reduction after 3 days by agar diffusion method. The data set is classed as functional. Summed up:
as §2

Data set [6] concerns Influenza A virus. Briefly: Antiviral activity against Influenza A virus Port Chalmers/1/73 (H3N2) infected in MDCK cells at 1 mg/ml by agar diffusion method. It is filed as functional. Conditions: read-out: DIZ. Summed up:
as §1

Data set [7] has as its system MDCK. The data set is described as follows: Cytotoxicity against MDCK cells infected with Influenza A virus Port Chalmers/1/73 (H3N2) up to 100 ug/ml after 3 days by carbol fuchsin staining-based assay. The data set is classed as cell-based, Canis lupus familiaris. Conditions: dog, 72 h. The gist of the method:
as §4

For data set [8], the system named is HeLa. Briefly: Cytotoxicity against human HeLa cells infected with Coxsackievirus B1 up to 100 ug/ml after 42 hrs by carbol fuchsin staining-based assay. The data set is classed as cell-based. The gist of the method: as §3
Data set [9] has as its system Coxsackievirus B1. Briefly: Antiviral activity against Coxsackievirus B1 infected in human HeLa cells assessed as plaque reduction up to 100 ug/ml after 42 hrs by agar diffusion method. The data set is classed as functional, organism-based. Summed up: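 Compound mixed at varying concentrations into the agar overlay above Coxsackie B1-infected HeLa monolayers. Incubated 37 °C for 42 h. PDD50 is the lowest concentration giving ≥50% fewer plaques than untreated controls.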

The test system of data set [10] is Influenza A virus. Briefly: Antiviral activity against Influenza A virus Port Chalmers/1/73 (H3N2) infected in MDCK cells assessed as plaque reduction up to 100 ug/ml after 3 days by agar diffusion method. It is filed as functional, organism-based. Summed up: as §2
The nature of data set [11]: Stability in unbuffered aqueous solutions at pH >6 assessed as compound hydrolysis. Conditions: unbuffered aqueous solution. The data set is classed as physicochemical.
Data set [12] can be described thus: Solubility in water. The data set is classed as physicochemical. Conditions: buffer.
Data set [13] in a line: Stability in unbuffered aqueous solutions at pH >6 assessed as compound decarboxylation. The data set is classed as physicochemical.
A short description of data set [14]: Stability in aqueous solutions at neutral pH. To be noted: buffer. It is filed as physicochemical.
Data set [15] relates to Influenza A virus. The data set is described as follows: Antiviral activity against Influenza A virus Port Chalmers/1/73 (H3N2) infected in ferret assessed as serum antibody response to virus infection at 16 mg/kg administered intranasally 7 times on day 0 and 9 times on day 1 to day 3 by serum antibody response test relative to untreated control. The data set is classed as functional, organism-based. On the set-up: dose 16 mg/kg. The gist of the method:
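Dosing was as in the other ferret groups: infected ferrets, hourly intranasal 0.2 mL of 50 mg/mL in water, 7 doses on day 0 and 9 on days +1 to +3. Blood was taken by cardiac puncture under Penthrane/N2O/O2 before and 10 days after infection. Sera were KIO4-treated to remove nonspecific inhibitors, then tested by hemagglutination inhibition against the infecting virus.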

With `OC(c1ccccc1)c1nc2ccccc2[nH]1` (stereo not given), the zone of inhibition at 1000 µg/mL in data set [1] turned out to be 25 mm. For the same compound, the PDD50 in [2] turned out to be 20 µg/mL. This compound also came in with an MCC at 42 h in [3] of more than 100 µg/mL.

`CNC1=NC(=O)C(C(C)c2c[nH]c3ccccc23)S1` (racemic): the zone of inhibition at 1000 µg/mL turned out to be 29 mm in data set [1] and 30 mm in [6]. Also, the MCC at 72 h in data set [4] was found to be 3 µg/mL. The PDD50 in data set [5] came to 0.5 µg/mL; in [2], 5 µg/mL. The MCC at 42 h in data set [3] stood at 30 µg/mL.

On to `CNC1=NC(=O)C(C(C)c2cn(C(C)=O)c3ccccc23)S1` (racemic), for which the Activity result in data set [7] and in data set [8] was “Non-toxic” throughout. Besides, the outcome in [9] and in data set [10] was inactive.

In the case of `CNC1=NC(=O)C(C(C)c2cn(C(=O)OCc3ccccc3)c3ccccc23)S1` (racemic), the Activity entry in [7] and in [8] was “Non-toxic” throughout. Also, the outcome in data set [9] and in [10] was inactive.

Consider `CCSC(=O)n1cc(C(C)C2SC(NC)=NC2=O)c2ccccc21` (racemic), for which the Activity result in [7] and in [8] was “Non-toxic” each time. Besides, the result in data set [9] and in [10] was inactive.

Turning to `CNC1=NC(=O)C(C(C)c2cn(C(=O)CCC(=O)O)c3ccccc23)S1` (racemic), the zone of inhibition at 1000 µg/mL in data set [1] and in data set [6] was 0 mm in each case. The compound further showed an MCC at 72 h in data set [4] of more than 100 µg/mL. For the same compound, the PDD50 in data set [5] is more than 100 µg/mL; in data set [2], 100 µg/mL. Besides, the MCC at 42 h in data set [3] is more than 100 µg/mL.

`CNC1=NC(=O)C(C(C)c2cn(C(=O)CCC(=O)OC)c3ccccc23)S1` (racemic): the Activity result in data set [7] and in data set [8] was “Non-toxic” throughout. Besides, the result in data set [9] and in data set [10] was inactive.

For the compound `CNC1=NC(=O)C(C(C)c2cn(C(=O)CCCC(=O)O)c3ccccc23)S1` (racemic), the zone of inhibition at 1000 µg/mL worked out at 20 mm in data set [1] and 24 mm in [6]. In addition, the MCC at 72 h in data set [4] was 100 µg/mL. For the same compound, the PDD50 in data set [5] is 5 µg/mL; in data set [2] it was 10 µg/mL. The compound also gave an MCC at 42 h in data set [3] of more than 100 µg/mL.

Regarding `CNC1=NC(=O)C(C(C)c2cn(C(=O)c3ccccc3C(=O)O)c3ccccc23)S1` (racemic) [listing 1 of 2 here], the Activity result in data set [7] and in data set [8] was “Non-toxic” throughout.

`CNC1=NC(=O)C(C(C)c2cn(C(=O)OCC(C)(C)N(C)C)c3ccccc23)S1` (racemic) [listing 1 of 2 here]: the zone of inhibition at 1000 µg/mL came out at 35 mm in data set [1] and 30 mm in data set [6]. In [4], this compound had an MCC at 72 h of 3 µg/mL. Further, the PDD50 in data set [5] was 0.3 µg/mL; in [2] it was 20 µg/mL. The same compound came in with an MCC at 42 h in data set [3] of 100 µg/mL.

On to `CNC1=NC(=O)C(C(C)c2cn(C(=O)OC(C)(C)CN(C)C)c3ccccc23)S1` (racemic), for which the zone of inhibition at 1000 µg/mL in [1] stood at 21 mm; in data set [6], 25 mm. This compound also yielded an MCC at 72 h in data set [4] of 3 µg/mL. The PDD50 came out at 0.3 µg/mL in data set [5] and 5 µg/mL in data set [2]. This compound also returned an MCC at 42 h in data set [3] of 30 µg/mL.

As for `CNC1=NC(=O)C(C(C)c2cn(C(=O)OCC(C)(C)N3CCOCC3)c3ccccc23)S1` (racemic), the results for the zone of inhibition at 1000 µg/mL in data set [1] and in [6] were 24 mm and 26 mm, respectively. In addition, in data set [4], the MCC at 72 h came to 30 µg/mL. Moreover, the PDD50 is 2 µg/mL in [5] and 5 µg/mL in data set [2]. Also, in data set [3], the MCC at 42 h was found to be 100 µg/mL.

Turning to `CNC1=NC(=O)C(C(C)c2cn(C(=O)OC(C)CN(C)C)c3ccccc23)S1` (racemic), the results for the zone of inhibition at 1000 µg/mL in data set [1] and in [6] were 25 mm and 31 mm, respectively. Further, the MCC at 72 h in data set [4] came to 10 µg/mL. Moreover, the PDD50 in [5] came to 0.5 µg/mL; in data set [2] it was 20 µg/mL. The MCC at 42 h in [3] turned out to be 100 µg/mL.

As for `CNC1=NC(=O)C(C(C)c2cn(C(=O)OCC(C)(C)[N+](C)(C)C)c3ccccc23)S1.[I-]` (racemic), the Activity result in data set [7] and in data set [8] was “Non-toxic” throughout. Further, the outcome in data set [9] and in data set [10] was inactive.

Consider `CNC1=NC(=O)C(C(C)c2cn(C(=O)OC(C)CN(C)C)c3ccccc23)S1.Cl` (racemic), for which the Stability result in [11] and in data set [13] was “Unstable” throughout. The solubility result in [12] was “soluble”.

Turning to `CNC1=NC(=O)C(C(C)c2cn(C(=O)CCC(=O)[O-])c3ccccc23)S1.[Na+]` (racemic), the Stability result in data set [14] is listed as “Stable”. In addition, in data set [12], the solubility entry is “soluble”.

As to `CNC1=NC(=O)C(C(C)c2cn(C(=O)CCCC(=O)[O-])c3ccccc23)S1.[Na+]` (racemic), the Stability result in data set [14] is “Stable”. Besides, in data set [12], the solubility result is reported as “soluble”.

As to `CNC1=NC(=O)C(C(C)c2cn(C(=O)c3ccccc3C(=O)[O-])c3ccccc23)S1.[Na+]` (racemic), in [14], the Stability result is listed as “Stable”. For the same compound, in [12], the solubility entry is recorded as “soluble”.

Turning to `CNC1=NC(=O)C(C(C)c2cn(C(=O)OC(C)(C)CN(C)C)c3ccccc23)S1.Cl` (racemic), the Stability entry in [11] and in data set [13] was “Unstable” throughout. The solubility result in data set [12] is reported as “soluble”.

As for `CNC1=NC(=O)C(C(C)c2cn(C(=O)OCC(C)(C)N3CCOCC3)c3ccccc23)S1.Cl` (racemic), the Stability result in data set [11] and in [13] was “Unstable” each time. Further, the solubility result in data set [12] is “soluble”.

On to `CNC1=NC(=O)C(C(C)c2cn(C(=O)OCC(C)(C)N(C)C)c3ccccc23)S1` (racemic) [listing 2 of 2 here], for which, in [15], the result was Active.

As for `CNC1=NC(=O)C(C(C)c2cn(C(=O)c3ccccc3C(=O)O)c3ccccc23)S1` (racemic) [listing 2 of 2 here], the outcome in [9] and in data set [10] was inactive.
